Test results from paper PMC9713862 (ACS Omega, 2022).
Marks after values point to notes of the source that are not given here.

Key:
[1] = target: apo-transferrin (apoTf) (Homo sapiens, UniProt P02787); test: Stability assessment in apoTf solution; assay type: in vitro ADME; details: 74 kBq/100 μL added to same volume of 0.2 mM apoTf in 200 mM sodium bicarbonate buffer pH 7.4 (ApoTf 0.1 mM), 37 °C, 5% CO2, RP-TLC, mean ± SD (n = 5)
How it was run: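 [67Ga]-labelled test compound was HPLC-purified and taken up in D-PBS(−). 74 kBq/100 μL was mixed with an equal volume of 0.2 mM (stock) apoTf in 200 mM sodium bicarbonate, pH 7.4. The mix was held at 37 °C under 5% CO2. At 3 and 24 h, 5 μL aliquots were analysed by RP-18 TLC in 0.1% aqueous TFA/MeCN with 0.1% TFA (2:3).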

[2] = Ga complex with N3O3 configuration, 1.5 h; cited from earlier work

apo-transferrin (apoTf), sequence (P02787 20-698): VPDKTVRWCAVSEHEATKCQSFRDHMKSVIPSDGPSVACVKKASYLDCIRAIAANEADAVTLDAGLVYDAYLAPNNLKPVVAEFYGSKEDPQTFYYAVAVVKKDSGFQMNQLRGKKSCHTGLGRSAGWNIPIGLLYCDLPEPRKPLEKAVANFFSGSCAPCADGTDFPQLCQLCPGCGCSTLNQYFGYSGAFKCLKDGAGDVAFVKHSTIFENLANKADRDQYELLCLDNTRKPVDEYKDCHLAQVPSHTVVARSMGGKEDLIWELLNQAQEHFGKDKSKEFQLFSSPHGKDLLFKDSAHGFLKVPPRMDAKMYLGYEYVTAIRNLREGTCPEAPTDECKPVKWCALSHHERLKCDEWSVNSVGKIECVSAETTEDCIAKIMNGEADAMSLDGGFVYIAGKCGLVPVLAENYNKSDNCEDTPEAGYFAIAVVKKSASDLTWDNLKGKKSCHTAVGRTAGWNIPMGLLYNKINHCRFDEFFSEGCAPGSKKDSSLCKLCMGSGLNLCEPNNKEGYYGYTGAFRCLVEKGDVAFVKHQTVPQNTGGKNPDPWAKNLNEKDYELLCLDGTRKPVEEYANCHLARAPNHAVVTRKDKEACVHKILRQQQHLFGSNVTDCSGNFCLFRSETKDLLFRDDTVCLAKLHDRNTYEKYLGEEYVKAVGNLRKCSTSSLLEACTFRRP

SMILES	Stability of 67Ga-labeled model chelators, ApoTf (0.1 mM), 3 h [1]	Stability of 67Ga-labeled model chelators, ApoTf (0.1 mM), 24 h [1]	Ga complex decomposed in human serum [2]
CCCCNC(=O)CN1CCN(CC(=O)[O-])CCN(CC(=O)[O-])CCN(CC(=O)[O-])CC1.[67Ga+3] [[^67Ga]Ga-DO3AM^Bu]	87.4 ± 0.5 ^b ^c	43.1 ± 1.1 ^b ^c	–
O=C([O-])CN1CCN(CC(=O)[O-])CCN(CC(=O)[O-])CCN(CC(=O)[O-])CC1.[67Ga+3] [[^67Ga]Ga-DOTA, reference compound]	96.4 ± 0.2	89.6 ± 0.5	–
O=C(O)CN1CCOCCN(CC(=O)O)CCN(CC(=O)O)CC1 [oxo-DO3A]	–	–	> 80%

The next lines start with results.

Stability of 67Ga-labeled model chelators, ApoTf (0.1 mM), 3 h [1]	Stability of 67Ga-labeled model chelators, ApoTf (0.1 mM), 24 h [1]	SMILES	Ga complex decomposed in human serum [2]
80.0 ± 1.3 ^b ^c ^d	27.5 ± 4.6 ^b ^c ^d	CCCCNC(=O)CCC(C(=O)[O-])N1CCN(CC(=O)[O-])CCN(CC(=O)[O-])CCN(CC(=O)[O-])CC1.[67Ga+3] (centres unmarked) [[^67Ga]Ga-DOTAGAM^Bu]	–
93.8 ± 0.6 ^b	67.5 ± 0.6 ^b	O=C([O-])CN1CCN(CC(=O)[O-])CCN(Cc2ccc([N+](=O)[O-])cc2)CCN(CC(=O)[O-])CC1.[67Ga+3] [[^67Ga]Ga-p-NO2-Bn-DO3A]	–
95.1 ± 1.2 ^d ^e ^f	90.3 ± 0.7 ^c ^d ^e ^f	O=C([O-])CN1CCN(CC(=O)[O-])CCN(CC(=O)[O-])C(Cc2ccc([N+](=O)[O-])cc2)CN(CC(=O)[O-])CC1.[67Ga+3] (centres unmarked) [[^67Ga]Ga-p-NO2-Bn-DOTA (A)]	–
